The term inhibition denotes the drop in the measured response relative to a control, in per cent.

In experiment [1] the target is Calcium/calmodulin-dependent protein kinase type 1 (Homo sapiens) (UniProt Q14012). The experiment in a line: Inhibition of CAMK1 alpha Lys1 labeling site in human Huh-7 cell lysate at 1 uM by KiNativ Profiling analysis relative to control. In kind it is subcellular.
The target in experiment [2] is Serine/threonine-protein kinase 10 (Homo sapiens) (UniProt O94804). Nature of the experiment: Inhibition of LOK Lys1 labeling site in human A-375 cells at 0.5 uM by KiNativ Profiling analysis relative to control. In kind it is cell-based.
Experiment [3] addresses Serine/threonine-protein kinase mTOR (Homo sapiens) (UniProt P42345). Nature of the experiment: Inhibition of FRAP ATP labeling site in human A-375 cells at 5 uM by KiNativ Profiling analysis relative to control. In kind it is cell-based.
Experiment [4] concerns the target Tyrosine-protein kinase JAK1 (Homo sapiens) (UniProt P23458). Nature of the experiment: Inhibition of JAK1 in human A-375 cells at 5 uM by KiNativ Profiling analysis relative to control. In kind it is cell-based.
In experiment [5] the target is T1, Mitogen-activated protein kinase kinase kinase 2 (Homo sapiens) (UniProt Q9Y2U5).
T1 sequence (whole entry): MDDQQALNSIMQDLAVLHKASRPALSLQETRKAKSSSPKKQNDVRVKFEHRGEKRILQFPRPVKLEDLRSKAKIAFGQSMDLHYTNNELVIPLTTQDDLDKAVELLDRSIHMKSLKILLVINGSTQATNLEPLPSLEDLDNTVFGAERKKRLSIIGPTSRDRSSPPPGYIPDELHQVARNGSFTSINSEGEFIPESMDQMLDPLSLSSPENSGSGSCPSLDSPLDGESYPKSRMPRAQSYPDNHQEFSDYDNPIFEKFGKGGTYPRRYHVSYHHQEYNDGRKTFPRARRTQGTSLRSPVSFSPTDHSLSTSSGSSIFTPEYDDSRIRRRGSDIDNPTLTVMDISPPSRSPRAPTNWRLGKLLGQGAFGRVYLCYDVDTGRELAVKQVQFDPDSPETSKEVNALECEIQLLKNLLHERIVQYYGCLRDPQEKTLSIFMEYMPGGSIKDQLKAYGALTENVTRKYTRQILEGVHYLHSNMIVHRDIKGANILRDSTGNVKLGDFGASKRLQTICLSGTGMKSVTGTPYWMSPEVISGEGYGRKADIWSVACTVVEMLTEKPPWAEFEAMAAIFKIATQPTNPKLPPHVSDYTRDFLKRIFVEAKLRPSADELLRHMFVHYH
The experiment in a line: Inhibition of MAP3K2 Lys1 labeling site harbouring VYLCYDVDTGRELAVKQVQFDPDSPETSKEVNALECEIQLLK in human A-375 cells at 5 uM by KiNativ Profiling analysis relative to control. In kind it is cell-based.

The target of experiment [6] is Diacylglycerol kinase alpha (Homo sapiens) (UniProt P23743). The experiment in a line: Inhibition of DGKA ATP labeling site harbouring in human A-375 cells at 0.5 uM by KiNativ Profiling analysis relative to control. In kind it is cell-based. In outline:
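Live A375 melanoma cells were treated with compound at 0.5 or 5 μM, then lysed. Lysates were labeled with a lysine-reactive ATP or ADP-biotin probe. The read-out was protection of each kinase probe-labeling site from labeling, relative to control.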

The target in experiment [7] is Tyrosine-protein kinase JAK1 (Homo sapiens) (UniProt P23458). Nature of the experiment: Inhibition of JAK1 in human A-375 cells at 0.5 uM by KiNativ Profiling analysis relative to control. In kind it is cell-based.
Chain of Tyrosine-protein kinase JAK1 (Homo sapiens) (P23458 whole entry): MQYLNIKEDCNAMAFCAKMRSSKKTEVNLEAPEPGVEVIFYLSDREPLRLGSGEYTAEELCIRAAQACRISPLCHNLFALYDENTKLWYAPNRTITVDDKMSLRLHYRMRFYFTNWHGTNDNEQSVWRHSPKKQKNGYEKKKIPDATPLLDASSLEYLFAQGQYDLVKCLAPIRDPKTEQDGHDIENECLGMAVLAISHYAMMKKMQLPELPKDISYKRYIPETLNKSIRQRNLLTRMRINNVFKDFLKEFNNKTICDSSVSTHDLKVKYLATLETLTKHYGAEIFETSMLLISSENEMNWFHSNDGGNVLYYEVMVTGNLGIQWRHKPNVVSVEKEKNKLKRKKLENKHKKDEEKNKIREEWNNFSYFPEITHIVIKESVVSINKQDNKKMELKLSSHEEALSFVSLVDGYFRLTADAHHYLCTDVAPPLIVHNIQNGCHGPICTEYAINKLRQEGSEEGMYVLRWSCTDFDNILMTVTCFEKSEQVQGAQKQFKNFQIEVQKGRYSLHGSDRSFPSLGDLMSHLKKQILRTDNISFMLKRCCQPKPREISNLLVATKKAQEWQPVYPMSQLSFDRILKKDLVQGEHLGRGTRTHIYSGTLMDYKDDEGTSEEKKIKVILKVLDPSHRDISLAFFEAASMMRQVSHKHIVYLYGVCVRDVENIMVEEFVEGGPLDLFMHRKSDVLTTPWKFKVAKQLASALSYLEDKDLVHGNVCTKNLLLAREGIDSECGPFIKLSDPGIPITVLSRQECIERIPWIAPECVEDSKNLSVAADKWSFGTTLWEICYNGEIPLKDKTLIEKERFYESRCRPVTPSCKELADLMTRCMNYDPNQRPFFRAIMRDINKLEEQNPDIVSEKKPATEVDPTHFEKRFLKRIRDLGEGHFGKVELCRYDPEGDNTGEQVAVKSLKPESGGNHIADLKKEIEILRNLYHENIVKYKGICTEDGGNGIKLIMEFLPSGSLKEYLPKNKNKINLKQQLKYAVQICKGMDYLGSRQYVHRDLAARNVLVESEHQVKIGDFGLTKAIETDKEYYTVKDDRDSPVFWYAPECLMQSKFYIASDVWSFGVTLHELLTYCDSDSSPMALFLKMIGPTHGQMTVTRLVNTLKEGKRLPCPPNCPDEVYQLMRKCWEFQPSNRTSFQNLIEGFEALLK
Experiment [8] addresses Mitogen-activated protein kinase kinase kinase 4 (Homo sapiens) (UniProt Q9Y6R4). The experiment in a line: Inhibition of MAP3K4 Lys2 labeling site in human A-375 cells at 0.5 uM by KiNativ Profiling analysis relative to control. In kind it is cell-based.
Experiment [9] addresses Serine/threonine-protein kinase 25 (Homo sapiens) (UniProt O00506). Nature of the experiment: Inhibition of YSK1 ACT labeling site in human A-375 cells at 0.5 uM by KiNativ Profiling analysis relative to control. In kind it is cell-based.
Experiment [10] concerns the target Ribosomal protein S6 kinase alpha-2 (Homo sapiens) (UniProt Q15349). The experiment in a line: Inhibition of RSK3 Protein Kinase Domain in human A-375 cells at 0.5 uM by KiNativ Profiling analysis relative to control. In kind it is cell-based. In outline: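 Live A375 melanoma cells treated with compound at 5 or 0.5 μM, then lysed. Lysate kinases were labeled with a lysine-reactive ATP or ADP-biotin probe. Inhibition was read as protection of labeling sites from the probe.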

In experiment [11] the target is Wee1-like protein kinase (Homo sapiens) (UniProt P30291). Nature of the experiment: Inhibition of Wee1 Lys2 labeling site in human A-375 cells at 0.5 uM by KiNativ Profiling analysis relative to control. In kind it is cell-based.
Experiment [12] deals with Cyclin-dependent kinase 11B (Homo sapiens) (UniProt P21127). Nature of the experiment: Inhibition of CDK11 Lys2 labeling site in human A-375 cells at 0.05 uM by KiNativ Profiling analysis relative to control. In kind it is cell-based.
Chain of Cyclin-dependent kinase 11B (Homo sapiens) (P21127 whole entry, canonical isoform): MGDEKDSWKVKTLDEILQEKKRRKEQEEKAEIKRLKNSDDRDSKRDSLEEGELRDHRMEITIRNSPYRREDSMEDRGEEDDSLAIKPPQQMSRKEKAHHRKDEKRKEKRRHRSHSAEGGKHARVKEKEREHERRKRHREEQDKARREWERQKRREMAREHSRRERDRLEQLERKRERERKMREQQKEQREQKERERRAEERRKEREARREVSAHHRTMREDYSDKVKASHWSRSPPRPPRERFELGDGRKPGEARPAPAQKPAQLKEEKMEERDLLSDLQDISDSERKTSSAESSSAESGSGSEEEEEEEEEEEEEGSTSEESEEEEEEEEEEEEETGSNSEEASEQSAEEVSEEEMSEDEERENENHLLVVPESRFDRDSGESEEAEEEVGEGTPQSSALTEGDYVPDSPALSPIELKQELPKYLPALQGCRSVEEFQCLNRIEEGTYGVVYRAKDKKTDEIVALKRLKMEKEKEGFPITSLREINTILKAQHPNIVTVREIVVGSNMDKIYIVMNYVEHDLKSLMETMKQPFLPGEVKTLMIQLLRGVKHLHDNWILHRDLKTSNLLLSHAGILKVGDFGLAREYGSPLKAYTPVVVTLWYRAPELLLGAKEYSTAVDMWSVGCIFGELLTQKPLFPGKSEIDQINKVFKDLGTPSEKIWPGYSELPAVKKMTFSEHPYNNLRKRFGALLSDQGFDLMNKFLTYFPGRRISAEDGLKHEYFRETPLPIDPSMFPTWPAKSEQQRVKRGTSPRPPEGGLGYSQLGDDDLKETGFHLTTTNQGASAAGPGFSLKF
Experiment [13] concerns the target Casein kinase I isoform epsilon (Homo sapiens) (UniProt P49674). The experiment in a line: Inhibition of CK1epsilon Lys2 labeling site in human A-375 cells at 0.05 uM by KiNativ Profiling analysis relative to control. In kind it is cell-based.
Experiment [14] has as its target Dual specificity mitogen-activated protein kinase kinase 1 (Homo sapiens) (UniProt Q02750). The experiment in a line: Inhibition of MAP2K1 Lys2 labeling site harbouring IMHRDVKPSNILVNSR in human A-375 cells at 0.05 uM by KiNativ Profiling analysis relative to control. In kind it is cell-based.
Experiment [15] has as its target Serine/threonine-protein kinase 38 (Homo sapiens) (UniProt Q15208). Nature of the experiment: Inhibition of NDR1 Lys2 labeling site in human A-375 cells at 0.05 uM by KiNativ Profiling analysis relative to control. In kind it is cell-based.
The target in experiment [16] is Mitogen-activated protein kinase kinase kinase 20 (Homo sapiens, UniProt Q9NYL2). Nature of the experiment: Inhibition of ZAK Lys1 labeling site in human A-375 cells at 0.05 uM by KiNativ Profiling analysis relative to control. In kind it is cell-based.
Chain of Mitogen-activated protein kinase kinase kinase 20 (Q9NYL2 2-800 limits assumed): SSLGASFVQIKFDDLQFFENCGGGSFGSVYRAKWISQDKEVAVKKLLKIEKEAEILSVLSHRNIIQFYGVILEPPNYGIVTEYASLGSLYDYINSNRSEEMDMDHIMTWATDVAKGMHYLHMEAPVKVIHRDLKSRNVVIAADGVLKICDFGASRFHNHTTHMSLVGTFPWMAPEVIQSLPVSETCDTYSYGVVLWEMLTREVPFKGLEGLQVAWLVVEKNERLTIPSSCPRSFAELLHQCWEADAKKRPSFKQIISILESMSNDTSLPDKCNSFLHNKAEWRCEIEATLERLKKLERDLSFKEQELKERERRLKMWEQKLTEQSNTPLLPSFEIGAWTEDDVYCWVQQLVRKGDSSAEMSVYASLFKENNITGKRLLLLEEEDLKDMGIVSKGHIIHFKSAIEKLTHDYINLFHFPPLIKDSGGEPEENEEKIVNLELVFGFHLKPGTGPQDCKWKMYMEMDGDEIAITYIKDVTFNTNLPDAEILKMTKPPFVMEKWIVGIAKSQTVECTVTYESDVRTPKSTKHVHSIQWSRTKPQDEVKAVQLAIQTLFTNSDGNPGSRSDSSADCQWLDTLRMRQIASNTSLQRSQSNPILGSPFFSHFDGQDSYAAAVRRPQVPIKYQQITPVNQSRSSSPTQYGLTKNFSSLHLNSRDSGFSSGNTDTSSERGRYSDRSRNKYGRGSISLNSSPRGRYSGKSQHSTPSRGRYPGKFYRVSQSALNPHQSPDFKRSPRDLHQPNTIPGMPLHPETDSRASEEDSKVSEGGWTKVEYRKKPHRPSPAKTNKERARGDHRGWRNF
Experiment [17] has as its target Mitogen-activated protein kinase kinase kinase kinase 4 (Homo sapiens, UniProt O95819). The experiment in a line: Inhibition of ZC1/HGK Lys1 labeling site in human A-375 cells at 0.05 uM by KiNativ Profiling analysis relative to control. In kind it is cell-based.

Chain of Casein kinase I isoform epsilon (Homo sapiens) (P49674 whole entry, looked up, canonical isoform): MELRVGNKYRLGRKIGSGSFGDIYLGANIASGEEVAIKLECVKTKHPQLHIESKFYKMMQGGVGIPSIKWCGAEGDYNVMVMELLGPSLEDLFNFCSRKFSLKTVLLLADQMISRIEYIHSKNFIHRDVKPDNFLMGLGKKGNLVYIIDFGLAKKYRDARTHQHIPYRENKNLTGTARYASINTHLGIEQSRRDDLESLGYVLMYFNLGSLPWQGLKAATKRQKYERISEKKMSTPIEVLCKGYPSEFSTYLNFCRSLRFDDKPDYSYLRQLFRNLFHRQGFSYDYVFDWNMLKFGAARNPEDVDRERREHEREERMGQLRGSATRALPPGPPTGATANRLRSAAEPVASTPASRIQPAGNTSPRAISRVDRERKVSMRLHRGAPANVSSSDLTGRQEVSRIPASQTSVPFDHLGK
Chain of Ribosomal protein S6 kinase alpha-2 (Homo sapiens) (Q15349 whole entry, the tested form may be a part): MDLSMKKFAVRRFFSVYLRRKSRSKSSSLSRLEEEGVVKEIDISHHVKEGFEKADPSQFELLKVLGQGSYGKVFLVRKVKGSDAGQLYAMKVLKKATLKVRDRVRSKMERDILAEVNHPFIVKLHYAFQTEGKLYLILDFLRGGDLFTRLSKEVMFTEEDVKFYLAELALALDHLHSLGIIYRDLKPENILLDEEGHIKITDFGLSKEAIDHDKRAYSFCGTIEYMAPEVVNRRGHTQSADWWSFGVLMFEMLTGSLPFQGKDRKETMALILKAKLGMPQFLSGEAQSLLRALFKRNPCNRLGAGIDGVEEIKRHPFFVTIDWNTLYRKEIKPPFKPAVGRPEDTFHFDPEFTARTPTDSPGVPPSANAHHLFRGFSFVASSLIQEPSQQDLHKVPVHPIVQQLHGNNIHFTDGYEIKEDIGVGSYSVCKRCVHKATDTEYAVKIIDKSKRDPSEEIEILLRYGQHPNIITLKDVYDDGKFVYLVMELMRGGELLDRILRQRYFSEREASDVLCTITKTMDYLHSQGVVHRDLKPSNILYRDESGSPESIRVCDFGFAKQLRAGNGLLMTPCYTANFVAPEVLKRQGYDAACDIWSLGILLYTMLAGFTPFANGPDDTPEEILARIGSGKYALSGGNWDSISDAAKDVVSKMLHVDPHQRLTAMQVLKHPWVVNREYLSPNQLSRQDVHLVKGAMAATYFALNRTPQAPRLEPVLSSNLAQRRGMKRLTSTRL
Chain of Dual specificity mitogen-activated protein kinase kinase 1 (Homo sapiens) (Q02750 whole entry): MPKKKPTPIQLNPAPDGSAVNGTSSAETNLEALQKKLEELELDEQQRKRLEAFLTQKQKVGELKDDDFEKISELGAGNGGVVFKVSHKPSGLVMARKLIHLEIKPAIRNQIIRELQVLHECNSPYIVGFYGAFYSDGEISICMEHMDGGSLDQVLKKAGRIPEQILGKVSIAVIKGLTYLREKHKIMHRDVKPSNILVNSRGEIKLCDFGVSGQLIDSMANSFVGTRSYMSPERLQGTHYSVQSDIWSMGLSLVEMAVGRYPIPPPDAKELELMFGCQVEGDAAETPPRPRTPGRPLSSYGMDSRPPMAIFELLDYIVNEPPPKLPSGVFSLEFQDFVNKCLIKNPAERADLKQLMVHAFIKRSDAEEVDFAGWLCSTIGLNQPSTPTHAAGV
Chain of Calcium/calmodulin-dependent protein kinase type 1 (Homo sapiens) (Q14012 whole entry, looked up): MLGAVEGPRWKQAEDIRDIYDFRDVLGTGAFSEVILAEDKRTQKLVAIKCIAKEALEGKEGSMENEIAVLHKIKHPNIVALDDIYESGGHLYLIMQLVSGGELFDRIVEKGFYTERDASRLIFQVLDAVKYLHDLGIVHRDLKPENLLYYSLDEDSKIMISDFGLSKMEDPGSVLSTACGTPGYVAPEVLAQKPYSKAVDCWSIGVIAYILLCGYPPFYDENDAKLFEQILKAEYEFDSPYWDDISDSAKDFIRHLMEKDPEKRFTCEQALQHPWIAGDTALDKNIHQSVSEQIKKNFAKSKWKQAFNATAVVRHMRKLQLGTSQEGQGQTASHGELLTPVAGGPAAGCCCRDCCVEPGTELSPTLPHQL

Turning to `CNc1cc(Oc2cc(C(=O)Nc3cc(N4CCN(C)CC4)cc(C(F)(F)F)c3)ccc2C)ncn1`, the inhibition in [1] was 8.8%.

As for `CCN1CCN(Cc2ccc(NC(=O)c3ccc(C)c(/C=C/c4cnc5[nH]ccc5c4OC)c3)cc2C(F)(F)F)CC1`, the inhibition was 60.7% in experiment [2]; -9.4% in [3]; 27% in [4]; 55.5% in experiment [5]; -8.3% in [6]; 5.7% in experiment [7]. The inhibition was -4.4% in experiment [8]; 18.3% in experiment [9]; 3.2% in experiment [10]; 8% in experiment [11]; -9.4% in experiment [12]; -9.6% in experiment [13]. In addition, the inhibition came to 32.5% in [14], 19.2% in experiment [15], 80.5% in experiment [16] and 43.4% in [17].

On to `CNc1cc(Oc2cc(C(=O)Nc3cc(-n4cnc(C)c4)cc(C(F)(F)F)c3)ccc2C)ncn1`, for which, in [1], the inhibition was found to be 5%.

Regarding `CCN1CCN(Cc2ccc(NC(=O)c3ccc(C)c(Oc4ccnc5[nH]ccc45)c3)cc2C(F)(F)F)CC1`, the inhibition in experiment [2] was 71.7%; in [3] it was -0.1%; in [4] it was 3.9%; in experiment [5], 42.3%; in experiment [6] it was -9.4%; in experiment [7], 13%. Further, the inhibition in [8] is 1.2%; in experiment [9], 31.3%; in experiment [10] it was 0.9%; in experiment [11], 13.6%; in experiment [12], 32.1%; in experiment [13], -0.7%. In addition, the inhibition in [14] is 14.9%; in [15], 30%; in experiment [16], 74.1%; in experiment [17], 42.1%.

The record behind these values is ChEMBL document CHEMBL5696442, “Discovery of type II inhibitors of TGFβ-activated kinase 1 (TAK1) and mitogen-activated protein kinase kinase kinase kinase 2 (MAP4K2)” (J Med Chem, 2015).
